Source: ChEMBL document CHEMBL1142077, “Inhibition of Plasmodium falciparum oocyst production by membrane-permeant cysteine protease inhibitor E64d” (2007)
The source made the active and inactive calls. The calls are words filed in the database; no cut-off is given here.

Key:
[1] = tested on: Plasmodium falciparum; test: Inhibition of Pfs230 processing after 1 hrs in Plasmodium falciparum 3D7 at 100 uM in emergence medium; assay type: functional, organism-based
Procedure, shortened: (§1)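 Mature stage V 3D7 gametocytes preincubated 1 h at 37°C in complete RPMI 1640 with inhibitor or DMSO (saponin 0.001% present or absent during this incubation). Cells then pelleted and resuspended in an equal volume of emergence medium (10 µM xanthurenic acid, glucose, NaCl, 8 mM Tris-Cl pH 8.2) at RT. Medium harvested after 1 h and clarified by centrifugation. Readout: immunoblot with Pfs230 region A (aa 304–378) antibodies, scoring 47-kDa and 35-kDa fragments.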

[2] = tested on: Plasmodium falciparum; test: Inhibition of exflagellation after 1 hrs in Plasmodium falciparum 3D7 at 10 uM in emergence medium; assay type: functional, organism-based
Procedure, shortened: (§2)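 Mature 3D7 gametocytes incubated 1 h with inhibitor or an equal volume of DMSO, then pelleted. Gametogenesis triggered by adding an equal volume of emergence medium (xanthurenic acid, pH 8.2, RT). Scored on Giemsa-stained thin smears before and 15 min after the stimulus (emergence), and by bright-field observation of exflagellation centers 15–30 min after the stimulus.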

[3] = tested on: Plasmodium falciparum; test: Inhibition of Pfs230 processing after 1 hrs in Plasmodium falciparum 3D7 at 10 uM in emergence medium with 0.001% saponin; assay type: functional, organism-based; procedure, shortened: as §1
[4] = tested on: Plasmodium falciparum; test: Inhibition of gametogenesis after 1 hrs in Plasmodium falciparum 3D7 at 10 uM in emergence medium; assay type: functional, organism-based; procedure, shortened: as §2
[5] = tested on: Plasmodium falciparum; test: Inhibition of Pfs230 processing after 1 hrs in Plasmodium falciparum 3D7 at 10 uM in emergence medium; assay type: functional, organism-based; procedure, shortened: as §1
[6] = tested on: Plasmodium falciparum; test: Inhibition of oocyst production after 7 days in Anopheles stephensi SxK Nij fed human serum infected with Plasmodium falciparum 3D7 stage V gametocyte at 10 uM for 1 hr; assay type: functional, organism-based
Procedure, shortened: (§3)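 Strain 3D7 stage V gametocyte cultures treated 1 h with inhibitor or DMSO, 0.3 ml pelleted onto 150 µl packed erythrocytes, supernatant replaced by 120 µl normal human serum with active complement; membrane feeder at 39°C, mosquitoes gorge 10 min, kept 7 days at 26°C, >80% humidity. Midguts mercurochrome-stained, oocysts counted; geometric mean per midgut versus DMSO control gives percent reduction; Kruskal-Wallis.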

[7] = tested on: Plasmodium falciparum; test: Inhibition at day 7 of Plasmodium falciparum 3D7 oocyst production in human serum at 100 uM for 1 hrs prior to feeding Anopheles stephensi SxK Nij; assay type: functional; conditions: 3D7, Serum; procedure, shortened: as §3
[8] = tested on: Plasmodium falciparum; test: Inhibition of oocyst production after 7 days in Anopheles stephensi SxK Nij fed human serum infected with Plasmodium falciparum NF54 stage V gametocyte at 100 uM for 30 min; assay type: functional
Procedure, shortened: (§4)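 Isolate NF54 stage V gametocytes treated for stated times with 100 µM inhibitor or DMSO, pelleted onto packed erythrocytes in normal human serum with active complement, membrane-fed (39°C) to Anopheles stephensi SxK Nij for 10 min; mosquitoes kept 7 days at 26°C. Midguts mercurochrome-stained, oocysts counted, 16 to 20 mosquitoes per feeding; geometric mean oocysts per midgut versus control; Kruskal-Wallis.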

[9] = tested on: Plasmodium falciparum; test: Inhibition of gametogenesis after 1 hrs in Plasmodium falciparum 3D7 at 100 uM in emergence medium; assay type: functional, organism-based
[10] = tested on: Plasmodium falciparum; test: Gametocyte morphology as exflagellation after 15-30 min in Plasmodium falciparum 3D7 at 100 uM for 1hr in emergence medium; assay type: functional, organism-based
[11] = tested on: Plasmodium falciparum; test: Inhibition of oocyst production after 7 days in Anopheles stephensi SxK Nij fed human serum infected with Plasmodium falciparum NF54 stage V gametocyte at 100 uM for 15 min; assay type: functional; procedure, shortened: as §4
[12] = tested on: Plasmodium falciparum; test: Inhibition of oocyst production after 7 days in Anopheles stephensi SxK Nij fed human serum infected with Plasmodium falciparum NF54 stage V gametocyte at 100 uM for 1 hr; assay type: functional; procedure, shortened: as §4

| SMILES | Activity [1] | Activity [2] | Activity [3] | Activity [4] | Activity [5] | Activity [6] | inhibition at 100 µM [7] [%] | inhibition at 100 µM [8] [%] | Activity [9] | Activity [10] | inhibition at 100 µM [11] [%] | inhibition at 100 µM [12] [%] |
| --- | --- | --- | --- | --- | --- | --- | --- | --- | --- | --- | --- | --- |
| CC(C)C[C@H](NC(=O)C(CCc1ccccc1)NC(=O)CF)C(=O)NC(=O)N1CCOCC1 (some centres not stated) | inactive | inactive | Active | inactive | inactive | – | – | – | – | – | – | – |
| CCOC(=O)[C@H]1O[C@@H]1C(=O)N[C@@H](CC(C)C)C(=O)NCCC(C)C [ALOXISTATIN] | – | – | – | – | – | inactive | 81 | 98 | inactive | inactive | 79 | 100 |
